In the EternaBench riboswitch data:

How the values were obtained:
MS2 coat protein [1] = assay: apparent Kd, MS2 coat protein; higher = weaker binding; RNA-MaP array; tryptophan 2.4 mM where present
Method in brief: (§1)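 Each design was made on Illumina sequencing-chip clusters by stalled E. coli RNA polymerase and titrated with SNAP-549-labelled MS2 coat protein from 0.7 or 1.5 nM, doubling to 3 µM, in the absence and then the presence of constant ligand. The buffer was 100 mM Tris-HCl pH 7.5, 80 mM KCl, 4 mM MgCl2, BSA, DTT, yeast tRNA and Tween-20. The apparent Kd is the median of filtered per-cluster fits of binding curves, with green signal normalised to red-channel RNA signal and control-cluster median Fmax.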

MS2 coat protein [2] = assay: apparent Kd, MS2 coat protein; higher = weaker binding; RNA-MaP array; theophylline 2 mM where present
Method in brief: as §1

[3] = designed as: OFF switch for tryptophan, no ligand
[4] = ligand present: tryptophan, designed as: OFF switch for tryptophan
[5] = designed as: ON switch for tryptophan, no ligand
[6] = ligand present: tryptophan, designed as: ON switch for tryptophan
[7] = designed as: OFF switch for theophylline, no ligand
[8] = ligand present: theophylline, designed as: OFF switch for theophylline
[9] = designed as: ON switch for theophylline, no ligand
[10] = ligand present: theophylline, designed as: ON switch for theophylline

Sequence	apparent Kd (MS2 coat protein [1]; [3]) [nM]	apparent Kd (MS2 coat protein [1]; [4]) [nM]	apparent Kd (MS2 coat protein [1]; [5]) [nM]	apparent Kd (MS2 coat protein [1]; [6]) [nM]	also measured
AAACAUGAGGCGGCCGCCACUGUAUGAACAUGAGGAUCACCCAUGUAUGUACCCAUGUGUGUACACAGGACCGGGCCAUGUGGAU	28.1	19.9			
AACAUACAAUAUUAGGUGGAUAUAAGGCGGCGAGGACCGGUACGGCCGCCACUCGCGUACAUGAGGAUCACCCAUGUCUGAAACU			20.4	23.5	
AACAUGAGGAUCACCCAUGUACAUUUCGAUCGAGGACCGGUACGGCCGCCACUCGAAAACAUGAGGAUCACCCAUGUUCAACAGG			296	184	
AACAUGAGGAUCACCCAUGUGUCCUCGAAACGAGGACCGGUACGGCCGCCACUCGAAUAAGGUGUUGACGAAAAGUCAGCACCAA	274	501			
AACAUGAGGAUCACCCAUGUGUCCUCGAAACGAGGACCGGUACGGCCGCCACUCGACGUAUGUUGACGAAAAGUCAGCAUACGAA	281	885			
AACUUCGCAUAGGAAAACUAUGUGAAGAAUCGAGGACCGGUACGGCCGCCACUCGUCCUCAACAUGAGGAUCACCCAUGUAAUAA	18.9	34.8			
AAUAAUAUCCUCAUGUGAGUCGUACCGUAACGAGGACCGGUACGGCCGCCACUCGAACAUGAGGAUCACCCAUGUAGGUACGACA			207	99.7	
AAUAUAAUAGACUCGUUUUAGUAUUUGGAACGAGGACCGGUACGGCCGCCACUCGUGAUUUACAUGAGGAUCACCCAUGUUAGCA			14.7	13.1	
ACAUGAGGAUCACCCAUGUGAAGCAGGGUACGAGGACCGGUACGGCCGCCACUCGAACAUUAUAACGAGUGAAUGGCAACGAUGU	11.9	14.2			
ACCUGCGUUUGAUUCUAUCAGACGCAGGUUCGAGGACCGGUACGGCCGCCACUCGGACAUGAGGAUCACCCAUGUUUGACAUGGG	64.5	211			
ACGACGGCUGCGGCCGCCACUGUACAUGAGGAUCACCCAUGUGUAGUAAUUGGGACCCUGUGUUACAGGACCGGGUAGUUGAUUA	34.6	69.9			
AGACUUCGCAUAGGAAAACUAUGUGAAGUCCGAGGACCGGUACGGCCGCCACUCGUCCUCACAUGAGGAUCACCCAUGUAAAUAA	22.2	29.1			
AGAUUCGACACGGCCGCCACUCGUGACGGAUUUCCGAGUGUCGAACAUGAGGAUCACCCAUGUACGAGGACCGGGUGUUGAGUCU	74.7	499			
AGAUUCGACACGGCCGCCACUUUCAGUGGCUGGUCACAUGGUGCACAUGAGGAUCACCCAUGUGGAAGGACCGGGUGUUGAGUCU	28	91.9			
AGCCACUCGAGUGAUCCUCACGAGUGGCUACGAGGACCGGUACGGCCGCCACUCGAAUUAACAUGAGGAUCACCCAUGUAAUCAU			31.5	111	
AUAAAUAAUAAAUAAAAUAAAAUGGGUGAACGAGGACCGGUACGGCCGCCACUCGGACAUGAGGAUCACCCAUGUCCAUGUGAAA	19.5	46.1			
AUACAUGAGGAUCACCCAUGUGAUGGCCGGCGAGGACCGGUACGGCCGCCACUCGUGAUCCGUCCUGAAAGCAAAGCUCUCAACA			47.2	91.2	
AUAUAUACAUGAGGAUCACCCAUGUUAUUUCGAGGACCGGUACGGCCGCCACUCGAUAGAGUGGAAGUAACAUUUGUUAGAUGAU			15.7	15.4	
AUUAAUAAUAUGUAGACGGCGGAGACGAGACGAGGACCGGUACGGCCGCCACUCGUGUUAGUUAACAUGAGGAUCACCCAUGUUA			12.5	12.8	
CCUAUGCAGUCGGCCGCCACUGAUAACGUUAUCGUUACCUCAGAAACAUGAGGAUCACCCAUGUACAGGACCGGGACUGUAUAGG	12.8	15.3			
CGAGUAAGAACAAUCGAAUAACGGUUUUCGCGAGGACCGGUACGGCCGCCACUCGUGUGAUAUCACACAUGAGGAUCACCCAUGU			80.2	41.2	
CGCCACUCGAGUGAUCCUCACGAGUGGCUACGAGGACCGGUACGGCCGCCACUCGAAUUAACAUGAGGAUCACCCAUGUAAUCUA			56.7	27.7	
CUACAUUUGUAGAAACCGGUCAACAAUAAUCGAGGACCGGUACGGCCGCCACUCGAUGUGUUAUACACAUGAGGAUCACCCAUGU			21.1	17.4	
CUCAUCCACGCGGCCGCCACUAUAUUGUGGUGUGAGUGUGACGUAUUACAUGAGGAUCACCCAUGUAGGACCGGGCGUGGAUGAG	34.6	308			
GAACAGUCGGACAUGAGGAUCACCCAUGUGCGAGGACCGGUACGGCCGCCACUCGACAAGGGCGGUCCCGAAGCGAACAUACGCG	23.8	14.7			
GAGGAAACUCACAUGAGGAUCACCCAUGUACGAGGACCGGUACGGCCGCCACUCGAAACCAUGGGCGGUAGUACAUGGAAACAUG	72.3	263			

Sequence	apparent Kd (MS2 coat protein [1]; [3]) [nM]	apparent Kd (MS2 coat protein [1]; [4]) [nM]	apparent Kd (MS2 coat protein [1]; [5]) [nM]	apparent Kd (MS2 coat protein [1]; [6]) [nM]	also measured
GAGUCCGCGGCGGCCGCCACUCGCGAUAUAACAUGAUAUCAGGACAUGAGGAUCACCCAUGUCACGAGGACCGGGCCGAUCCUCA			28	17.6	
GCAUCCUAGUCGGCCGCCACUGCAUCACCAGUGGCAGGUGAUCAACAUGAGGAUCACCCAUGUAGCAGGACCGGGACUAGGAUGC			135	43.7	
GCUACAUGAGGAUCACCCAUGUAUGCGAGCCGAGGACCGGUACGGCCGCCACUCGCUUAACAUGAGGAUCACCCAUGUUUCUCGG			169	125	
GCUGGACUUUCGGCCGCCACUGAGAGAGUCGUGUGAACAUGAGGAUCACCCAUGUAAUAUAUAUACAGGACCGGGAGGGUUGUGC	11.8	11.9			
GGAAACCCGACGGCCGCCACUAACGGUCUCAAAAGAGGUUGAACACAUGAGGAUCACCCAUGUAAUAGGACCGGGUCGUGUGAAA			20.3	18.5	
GGAGUAGGAAACUAUUCCAAUCCUCGUGAACGAGGACCGGUACGGCCGCCACUCGAUAAUUAAUAACAUGAGGAUCACCCAUGUA	83.7	121			
GGGAGGUAGGCGGCCGCCACUGAUUUUCAUAUAUAUAUAACAUGAGGAUCACCCAUGUAGAUAUGCAGGACCGGGCCUGUUUUUU			23.9	19.3	
GGUUACUCUACGGCCGCCACUGAACAUGAGGAUCACCCAUGUAAUGUUCAGUAGUCUUUAGACAACAGGACCGGGUAGUGUAACC			228	215	
GGUUACUCUACGGCCGCCACUGUCAUGUAAAGAUACCUGUACAUGACAUGAGGAUCACCCAUGUGCAGGACCGGGUAGUGUAACC			152	130	
UCUUUCUAUAGUGAUACCAGACGUACAUGAGGAUCACCCAUGUUACAUUCUUGGUUAAAAGUCCCUUGGCAGCACGAUUUGUUCG					apparent Kd (MS2 coat protein [2]; [7]): 9.51 nM; apparent Kd (MS2 coat protein [2]; [8]): 10.2 nM
UCUUUCUAUGUAGAUACCAGCAUGUUAUCUUUCUUUUGACAUGAGGAUCACCCAUGUAAAUGCCCUUGGCAGCUACAUUUUCUUU					apparent Kd (MS2 coat protein [2]; [9]): 21.4 nM; apparent Kd (MS2 coat protein [2]; [10]): 15.4 nM
UGACAUUGCUCAGAUACCAGACAUGAGGAUCACCCAUGUACCAAGGUAACCGAAAGGCAUGUCCCUUGGCAGCUGAGCAAUGUCU					apparent Kd (MS2 coat protein [2]; [7]): 11.1 nM; apparent Kd (MS2 coat protein [2]; [8]): 225 nM
UGACAUUGCUCAGAUACCAGACAUGAGGAUCACCCAUGUACCGAGGUACCCGAAAGGAAUGUCCCUUGGCAGCUGAGCAAUGUCU					apparent Kd (MS2 coat protein [2]; [7]): 10.9 nM; apparent Kd (MS2 coat protein [2]; [8]): 152 nM
UGACAUUGCUGCGAUACCAGACAUGAGGAUCACCCAUGUACCAAGGUAAAGAAAUAACGUGUCCCUUGGCAGCGCAGCAAUGUCU					apparent Kd (MS2 coat protein [2]; [7]): 9.91 nM; apparent Kd (MS2 coat protein [2]; [8]): 91.1 nM
UGAUCCUACAGAGAUACCAGUGCCACUGAGUGACCAGACACAUGAGGAUCACCCAUGUAACACCCUUGGCAGCUCAACUAGAGGG					apparent Kd (MS2 coat protein [2]; [9]): 20.4 nM; apparent Kd (MS2 coat protein [2]; [10]): 69.7 nM
UGCAUCAUAAUCAUGUAGGUGCUAGGUGAUACCAGCAUCGAAAGAUGCCCUUGGCAGCACCAACAUGAGGAUCACCCAUGUAAUA					apparent Kd (MS2 coat protein [2]; [9]): 216 nM; apparent Kd (MS2 coat protein [2]; [10]): 97.1 nM
UGGUUUGUGAUGGAUACCAGCAGAGAAAACGUUUAUCCUAACAUGAGGAUCACCCAUGUAUGCCCUUGGCAGCUGUUGUGGGCUA					apparent Kd (MS2 coat protein [2]; [7]): 32 nM; apparent Kd (MS2 coat protein [2]; [8]): 34.9 nM
UGUAACAUGAGGAUCACCCAUGUGAGUGAUACCAGAUAAGUAGUAGUCCCUUGGCAGCAUAUUGGGCGAGUGUAUAGUCUAUACG					apparent Kd (MS2 coat protein [2]; [9]): 157 nM; apparent Kd (MS2 coat protein [2]; [10]): 179 nM
UGUAACAUGAGGAUCACCCAUGUGAGUGAUACCAGAUUAGUAGUAGUCCCUUGGCAGCAUAUUGGGCGAGUGUAUAGUCUAUGCG					apparent Kd (MS2 coat protein [2]; [9]): 165 nM; apparent Kd (MS2 coat protein [2]; [10]): 221 nM
UGUAUGUGAUUUGAUACCAGACCAGCUGGUGGUACAUGAGGAUCACCCAUGUAGGUUUGGGUCCCUUGGCAGCAAAUCGCAUACU					apparent Kd (MS2 coat protein [2]; [9]): 47.9 nM; apparent Kd (MS2 coat protein [2]; [10]): 30 nM
UUAAAUGUGACGGAUACCAGCGUGUUGUAGAACAUGAGGAUCACCCAUGUAGUGAUCAAGCGCCCUUGGCAGCUGGUAUGUUUGA					apparent Kd (MS2 coat protein [2]; [9]): 191 nM; apparent Kd (MS2 coat protein [2]; [10]): 300 nM
UUAAUGGAGCUUUUAUUUACGAUUUCUGAUACCAGUGUUUCAUUUCACCCUUGGCAGCAGUGACAUGAGGAUCACCCAUGUAAUA					apparent Kd (MS2 coat protein [2]; [9]): 25.7 nM; apparent Kd (MS2 coat protein [2]; [10]): 22.8 nM
UUAUUUAUAAUGGAUACCAGUCGUAUGGCCCGGAAUCCUGACAUGAGGAUCACCCAUGUCGACCCUUGGCAGCUGUUAUGGGUUU					apparent Kd (MS2 coat protein [2]; [7]): 14.5 nM; apparent Kd (MS2 coat protein [2]; [8]): 24.6 nM
UUCUGGACCCGUGAUACCAGAGACAUGAGGAUCACCCAUGUACAUGAGGAUCACCCAUGUCUCCCUUGGCAGCACUGCAGGGAGC					apparent Kd (MS2 coat protein [2]; [7]): 115 nM; apparent Kd (MS2 coat protein [2]; [8]): 875 nM
UUUACAUGAGGAUCACCCAUGUGCCAUGAUACCAGACAUGAAAAUGUCCCUUGGCAGCAUGAGUGAUGCAUCCGAAAGGAUGUUU					apparent Kd (MS2 coat protein [2]; [9]): 81.6 nM; apparent Kd (MS2 coat protein [2]; [10]): 611 nM
UUUGCACAUGAGGAUCACCCAUGUACAGAUACCAGCCUCAUCUACGGCCCUUGGCAGCUGAGAUAAUGGUGACGUGAUGGGCUUU					apparent Kd (MS2 coat protein [2]; [7]): 14 nM; apparent Kd (MS2 coat protein [2]; [8]): 26.3 nM
